In assay [1] the test system is L1210. Briefly: In vitro cytostatic activity determined on L1210 leukemia cells at 24 hours. It is filed as functional. Conditions: Mus musculus, L1210, 24 h; read-out: ID50 (the source's name). The procedure, abridged:
(§1)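 Log-phase L1210 cells were seeded at 0.8 × 10⁵ cells/mL in RPMI 1640 with 20% heat-inactivated horse serum, 2 mmol/L L-glutamine, streptomycin and penicillin. Drugs in ethanol (0.5% final) were tested at several concentrations.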

Assay [2] concerns L1210. Briefly: In vitro cytostatic activity determined on L1210 leukemia cells at 48 hours. It is filed as functional. As to conditions: Mus musculus, L1210, 48 h; read-out: ID50 (the source's name). The procedure, abridged: as §1
The test system of assay [3] is P388. Kind of assay: Antitumor activity against P388 Leukemia from CDF1 female mice as Median survival time of treated mice at a dose of 0.12 mg/kg/day. It is filed as functional, Mus musculus. An outline of the steps:
(§2)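 CDF1 female mice (BALB/c ♀ × DBA/2 ♂) given 10⁶ P388 cells ip on day 0. Drug in 2% methanol given ip on days 1, 5 and 9, 10 mice per group and more controls. Toxicity is survivors on day 5, with weight change between days 1 and 5. Mortality followed 30 days. T/C% is treated over control median survival (NCI method), significant at ≥125%.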

The subject of assay [4] is P388. Briefly: Antitumor activity against P388 Leukemia from CDF1 female mice as Median survival time of treated mice at a dose of 0.75 mg/kg/day. It is filed as functional, Mus musculus. An outline of the steps: as §2
Assay [5] deals with P388. Kind of assay: Antitumor activity against P388 Leukemia from CDF1 female mice as average weight change of animals between day 1 and day 5 after tumor implementation at a dose of 0.12 mg/kg/day. It is filed as functional, Mus musculus. The procedure, abridged: (§3)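 P388 leukemia: CDF1 female mice were inoculated ip with 10⁶ cells on day 0. Treatment in 2% methanol was given ip on days 1, 5 and 9, with 10 mice per group and a larger control group. Body weight was recorded on days 1 and 5 post-implant, and the average change was reported.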

The subject of assay [6] is P388. Briefly: Antitumor activity against P388 Leukemia from CDF1 female mice as average weight change of animals between day 1 and day 5 after tumor implementation at a dose of 0.75 mg/kg/day. It is filed as functional, Mus musculus. An outline of the steps: as §3
The test system of assay [7] is P388. Briefly: Antitumor activity against P388 Leukemia from CDF1 female mice (T/C) as median survival time of treated mice (T) over that of control mice (C) at a dose of 0.75 mg/kg/day. It is filed as functional, Mus musculus. The procedure, abridged:
as §2

In assay [8] the test system is P388. Briefly: Antitumor activity against P388 Leukemia from CDF1 female mice (T/C) as median survival time of treated mice (T) over that of control mice (C) at a dose of 0.12 mg/kg/day. The class given is functional, Mus musculus. An outline of the steps: as §2
In assay [9] the test system is P388. Briefly: Antitumor activity against P388 Leukemia from CDF1 female mice as the number of survivors on day 5 at a dose of 0.75 mg/kg/day. The class given is functional, Mus musculus. An outline of the steps: as §2

In brackets after ≈: the same amount, converted by molar mass.

In the case of `COc1ccc(C[C@H]2C(=O)O[C@H](C)C(NC(=O)[C@H](CC(C)C)N(C)C(=O)C3CCCN3C(=O)[C@@H](C)O)C(=O)NC(C(C)C)[C@H](O)CC(=O)O[C@@H](C(C)C)C(=O)[C@H](C)C(=O)N[C@@H](CC(C)C)C(=O)N3CCC[C@H]3C(=O)N2C)cc1` (some centres not stated), the IC50 with L1210 [1] is 1260 ng/mL (≈ 1150 nM); in the assay on L1210 [2], 589 ng/mL (≈ 536 nM).

Regarding `CCCCCCCCCCCCCCCC(=O)N1CCCC1C(=O)N(C)[C@H](CC(C)C)C(=O)N[C@@H]1C(=O)NC(C(C)C)[C@H](O)CC(=O)O[C@@H](C(C)C)C(=O)[C@H](C)C(=O)N[C@@H](CC(C)C)C(=O)N2CCC[C@H]2C(=O)N(C)[C@@H](Cc2ccc(OC)cc2)C(=O)O[C@@H]1C` (some centres not stated), the IC50 in the assay with L1210 [1] and in the assay on L1210 [2] was over 1000 ng/mL in each case.

Regarding `COc1ccc(C[C@H]2C(=O)O[C@H](C)[C@H](NC(=O)[C@@H](CC(C)C)N(C)C(=O)C3CCCN3C(=O)CCc3ccc(O)cc3)C(=O)NC(C(C)C)[C@H](O)CC(=O)O[C@@H](C(C)C)C(=O)[C@H](C)C(=O)N[C@@H](CC(C)C)C(=O)N3CCC[C@H]3C(=O)N2C)cc1` (some centres not stated), the IC50 with L1210 [1] was 4.8 ng/mL (≈ 4.09 nM); in the assay on L1210 [2], 1.5 ng/mL (≈ 1.28 nM). The figures for the “median survival time, days” value with P388 [3] and in the assay with P388 [4] were 14.7 and 18.7, respectively. Besides, the results for the Body weight change in the assay with P388 [5] and in the assay on P388 [6] were 0.2 g and -1.1 g, respectively. Further, the T/C came out at 157% in the assay with P388 [7] and 123% in the assay on P388 [8]. In the assay on P388 [9], this compound showed a Toxicity of 1.

With `COc1ccc(C[C@H]2C(=O)O[C@H](C)[C@H](NC(=O)[C@@H](CC(C)C)N(C)C(=O)C3CCCN3C(=O)[C@H](O)c3ccccc3)C(=O)NC(C(C)C)[C@H](O)CC(=O)O[C@@H](C(C)C)C(=O)[C@H](C)C(=O)N[C@@H](CC(C)C)C(=O)N3CCC[C@H]3C(=O)N2C)cc1` (some centres not stated), the IC50 worked out at 2 ng/mL (≈ 1.72 nM) with L1210 [1] and 1.3 ng/mL (≈ 1.12 nM) with L1210 [2]. For the same compound, the “median survival time, days” value in the assay with P388 [3] is 16; with P388 [4], 19. Besides, the values for the Body weight change with P388 [5] and in the assay on P388 [6] were 0.2 g and -1.5 g, respectively. Also, the results for the T/C in the assay with P388 [7] and in the assay with P388 [8] were 159% and 134%, respectively. The Toxicity in the assay with P388 [9] worked out at 1.

(Values after ChEMBL document CHEMBL1125226, “Antineoplastic activity of didemnin congeners: nordidemnin and modified chain analogues” (1991).)
